We go through 1 molecule from ChEMBL document CHEMBL4613248, “Twelfth-Position Deuteration of Nevirapine Reduces 12-Hydroxy-Nevirapine Formation and Nevirapine-Induced Hepatocyte Death” (J Med Chem, 2020).

The subject of data set [1] is Hepatocyte. Kind of data set: Induction of change in Actb protein expression in C57BL/6J mouse primary hepatocytes at 400 uM incubated for 8 hrs by relative-quantitation label-free proteomics analysis relative to NVP. The data set is classed as cell-based. The procedure, abridged: (§1)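 Fresh primary hepatocytes from male C57BL/6J mice aged 8–13 weeks, adhered overnight, then given fresh medium containing compound (400 μM), NVP (400 μM) or vehicle (0.2% DMSO) for 8 h. Lysate reduced (DTT) and alkylated (iodoacetamide), acetone-precipitated and digested with trypsin. Label-free Top10 nanoLC-MS with precursor ion area quantitation; unpaired t test P values, Cohen's d effect size.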

A further data set addresses Cytochrome P450 2D6 (Homo sapiens, UniProt P10635). Description: Drug metabolism assessed as human CYP2D6-mediated formation of 12-OHNVP at 10 uM pre-incubated for 30 mins followed by addition of NADPH regenerating reagents by uHPLC-MS analysis. The data set is classed as ADME. The following applies: recombinant enzyme. The procedure, abridged: (§2)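 Insect-cell microsomes with single cDNA-expressed human P450 (100 nM) in 0.1 M potassium phosphate; 10 μM substrate prewarmed 5 min at 37 °C with NADPH-regenerating system, reaction started by adding microsomes; 30 min at 37 °C, 0.1% DMSO. Stopped, dried, reconstituted in methanol; triple-quadrupole SRM (12-OH 283.1→223.0, 2-OH 283.1→160.9, 3-OH 283.1→241.9), peak height; three replicates, mean ± SD.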

In data set [2] the test system is Hepatocyte. Kind of data set: Induction of change in Tf protein expression in C57BL/6J mouse primary hepatocytes at 400 uM incubated for 8 hrs by relative-quantitation label-free proteomics analysis relative to NVP. The data set is classed as cell-based. Summed up:
as §1

Data set [3] relates to Hepatocyte. Kind of data set: Induction of change in CCAR2 protein expression in human primary hepatocytes at 10 uM incubated for 48 hrs by relative-quantitation label-free proteomics analysis relative to NVP. The data set is classed as cell-based. The procedure, abridged:
(§3)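 Cryoplateable pooled human hepatocytes (10 mixed-sex donors per pool; three pools), adhered overnight, then given fresh medium containing compound (10 μM), NVP (10 μM) or vehicle (0.1% DMSO) for 48 h. Lysate reduced (DTT) and alkylated (iodoacetamide), acetone-precipitated and digested with trypsin. Label-free Top10 nanoLC-MS with precursor ion area quantitation; unpaired t test P values, Cohen's d effect size.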

Data set [4] concerns Hepatocyte. Description: Induction of change in AKAP2 protein expression in human primary hepatocytes at 10 uM incubated for 48 hrs by relative-quantitation label-free proteomics analysis relative to NVP. The data set is classed as cell-based. The procedure, abridged: as §3
Data set [5] deals with Hepatocyte. Description: Induction of change in SHMT2 protein expression in human primary hepatocytes at 10 uM incubated for 48 hrs by relative-quantitation label-free proteomics analysis relative to NVP. The data set is classed as cell-based. Summed up: as §3
For data set [6], the system named is Hepatocyte. Description: Induction of change in Slc9a3r1 protein expression in C57BL/6J mouse primary hepatocytes at 400 uM incubated for 8 hrs by relative-quantitation label-free proteomics analysis relative to NVP. The data set is classed as cell-based. Summed up:
as §1

A further data set deals with Cytochrome P450 3A5 (Homo sapiens, UniProt P20815). Kind of data set: Drug metabolism assessed as human CYP3A5-mediated formation of 12-OHNVP at 10 uM pre-incubated for 30 mins followed by addition of NADPH regenerating reagents by uHPLC-MS analysis. The data set is classed as ADME. The following applies: recombinant enzyme. The procedure, abridged: as §2
Data set [7] is described as follows: Drug metabolism in C57BL/6J mouse primary hepatocytes assessed as Cytochrome P450-mediated formation of 2-OHD3NVP at 10 uM incubated for 24 hrs by uHPLC-MS analysis. The data set is classed as ADME, cell-based. Summed up: (§4)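 Fresh hepatocytes from male C57BL/6J mice (8–13 weeks), adhered overnight, then 10 μM substrate or vehicle (0.1% DMSO) for 24 h. Medium extracted with acetonitrile (50% final), dried, reconstituted in methanol; uHPLC-Orbitrap targeted SIM plus PRM (monooxygenated metabolites) or high-resolution ions (O-glucuronides, 459.1510/462.1700 ±5 ppm); four experimental replicates.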

Data set [8] deals with T1, Cytochrome P450 3A4 (Homo sapiens, UniProt P08684). Kind of data set: Drug metabolism assessed as human CYP3A4-mediated formation of 2-OHNVP at 10 uM pre-incubated for 30 mins followed by addition of NADPH regenerating reagents by uHPLC-MS analysis. The following applies: recombinant enzyme. The data set is classed as ADME. The procedure, abridged: as §2
Data set [9] deals with Hepatocyte. Kind of data set: Induction of change in Endog protein expression in C57BL/6J mouse primary hepatocytes at 400 uM incubated for 8 hrs by relative-quantitation label-free proteomics analysis relative to NVP. The data set is classed as cell-based. The procedure, abridged:
as §1

Data set [10] deals with Hepatocyte. Kind of data set: Induction of change in Manf protein expression in C57BL/6J mouse primary hepatocytes at 400 uM incubated for 8 hrs by relative-quantitation label-free proteomics analysis relative to NVP. The data set is classed as cell-based. Summed up:
as §1

The subject of data set [11] is Hepatocyte. Kind of data set: Induction of change in PLEKHA6 protein expression in human primary hepatocytes at 10 uM incubated for 48 hrs by relative-quantitation label-free proteomics analysis relative to NVP. The data set is classed as cell-based. Summed up: as §3
The nature of data set [12]: Drug metabolism in C57BL/6J mouse primary hepatocytes assessed as Cytochrome P450-mediated formation of 3-OHD3NVP at 10 uM incubated for 24 hrs by uHPLC-MS analysis. The data set is classed as ADME, cell-based. Summed up:
as §4

For data set [13], the system named is Hepatocyte. Description: Induction of change in MTX2 protein expression in human primary hepatocytes at 10 uM incubated for 48 hrs by relative-quantitation label-free proteomics analysis relative to NVP. The data set is classed as cell-based. The procedure, abridged: as §3
The next data set deals with Cytochrome P450. Description: Drug metabolism in human primary hepatocytes assessed as Cytochrome P450-mediated formation of 2-OHNVP at 10 uM incubated for 24 to 48 hrs by uHPLC-MS analysis. The data set is classed as ADME, cell-based. The procedure, abridged:
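Cryoplateable pooled human hepatocytes (10 mixed-sex donors per pool, three lots), adhered overnight, then 10 μM substrate or vehicle (0.1% DMSO) for 24 or 48 h in InVitroGRO CP medium. Medium extracted with 50% acetonitrile, dried, reconstituted in methanol; uHPLC-Orbitrap MS/MS for monooxygenated metabolites, high-resolution MS for O-glucuronide.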

A short description of data set [14]: Drug metabolism in C57BL/6J mouse primary hepatocytes assessed as Cytochrome P450-mediated formation of 8-OHD3NVP at 10 uM incubated for 24 hrs by uHPLC-MS analysis. The data set is classed as ADME, cell-based. The procedure, abridged: as §4
The subject of data set [15] is Hepatocyte. Kind of data set: Induction of change in MRPL23 protein expression in human primary hepatocytes at 10 uM incubated for 48 hrs by relative-quantitation label-free proteomics analysis relative to NVP. The data set is classed as cell-based. The procedure, abridged:
as §3

The test system of data set [16] is Hepatocyte. Description: Induction of change in Acot13 protein expression in C57BL/6J mouse primary hepatocytes at 400 uM incubated for 8 hrs by relative-quantitation label-free proteomics analysis relative to NVP. The data set is classed as cell-based. The procedure, abridged:
as §1

Data set [17] addresses T1, Cytochrome P450 3A4. Kind of data set: Drug metabolism assessed as human CYP3A4-mediated formation of 12-OHNVP at 10 uM pre-incubated for 30 mins followed by addition of NADPH regenerating reagents by uHPLC-MS analysis. The data set is classed as ADME. The following applies: recombinant enzyme. The procedure, abridged:
as §2

The test system of data set [18] is Hepatocyte. Kind of data set: Induction of change in CARS2 protein expression in human primary hepatocytes at 10 uM incubated for 48 hrs by relative-quantitation label-free proteomics analysis relative to NVP. The data set is classed as cell-based. The procedure, abridged: as §3
Data set [19] relates to Hepatocyte. Description: Induction of change in Rps27l protein expression in C57BL/6J mouse primary hepatocytes at 400 uM incubated for 8 hrs by relative-quantitation label-free proteomics analysis relative to NVP. The data set is classed as cell-based. The procedure, abridged: as §1
The subject of data set [20] is Hepatocyte. Description: Induction of change in Sirt5 protein expression in C57BL/6J mouse primary hepatocytes at 400 uM incubated for 8 hrs by relative-quantitation label-free proteomics analysis relative to NVP. The data set is classed as cell-based. Summed up:
as §1

The subject of data set [21] is Hepatocyte. Kind of data set: Induction of change in Mrpl1 protein expression in C57BL/6J mouse primary hepatocytes at 400 uM incubated for 8 hrs by relative-quantitation label-free proteomics analysis relative to NVP. The data set is classed as cell-based. The procedure, abridged:
as §1

T1 sequence (P08684 whole entry): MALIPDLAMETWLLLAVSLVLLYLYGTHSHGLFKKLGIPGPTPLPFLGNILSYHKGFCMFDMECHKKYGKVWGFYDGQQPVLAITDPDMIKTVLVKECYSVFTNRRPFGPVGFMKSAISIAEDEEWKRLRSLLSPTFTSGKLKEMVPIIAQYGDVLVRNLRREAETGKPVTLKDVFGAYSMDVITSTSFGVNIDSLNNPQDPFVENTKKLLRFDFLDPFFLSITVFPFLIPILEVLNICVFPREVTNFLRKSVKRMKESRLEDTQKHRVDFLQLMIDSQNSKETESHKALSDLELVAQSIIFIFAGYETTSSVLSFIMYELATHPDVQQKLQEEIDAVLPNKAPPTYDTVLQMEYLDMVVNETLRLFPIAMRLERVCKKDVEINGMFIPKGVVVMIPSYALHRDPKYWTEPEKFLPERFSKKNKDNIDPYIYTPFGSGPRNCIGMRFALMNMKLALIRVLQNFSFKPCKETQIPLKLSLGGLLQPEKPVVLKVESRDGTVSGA
Sequence of Cytochrome P450 3A5 (P20815 whole entry): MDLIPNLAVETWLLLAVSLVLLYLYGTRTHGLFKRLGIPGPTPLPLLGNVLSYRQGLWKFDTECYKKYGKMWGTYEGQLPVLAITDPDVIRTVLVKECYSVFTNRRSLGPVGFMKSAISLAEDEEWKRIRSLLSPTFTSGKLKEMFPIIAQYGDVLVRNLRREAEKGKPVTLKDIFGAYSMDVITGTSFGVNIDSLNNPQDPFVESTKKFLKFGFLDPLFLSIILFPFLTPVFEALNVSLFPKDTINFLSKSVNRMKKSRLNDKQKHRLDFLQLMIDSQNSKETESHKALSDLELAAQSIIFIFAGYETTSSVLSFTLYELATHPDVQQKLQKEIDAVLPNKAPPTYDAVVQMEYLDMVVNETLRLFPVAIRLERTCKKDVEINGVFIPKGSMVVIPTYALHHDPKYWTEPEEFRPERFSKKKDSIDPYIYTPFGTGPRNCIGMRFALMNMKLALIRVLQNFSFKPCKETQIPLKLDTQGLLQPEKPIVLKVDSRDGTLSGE
Sequence of Cytochrome P450 2D6 (P10635 whole entry): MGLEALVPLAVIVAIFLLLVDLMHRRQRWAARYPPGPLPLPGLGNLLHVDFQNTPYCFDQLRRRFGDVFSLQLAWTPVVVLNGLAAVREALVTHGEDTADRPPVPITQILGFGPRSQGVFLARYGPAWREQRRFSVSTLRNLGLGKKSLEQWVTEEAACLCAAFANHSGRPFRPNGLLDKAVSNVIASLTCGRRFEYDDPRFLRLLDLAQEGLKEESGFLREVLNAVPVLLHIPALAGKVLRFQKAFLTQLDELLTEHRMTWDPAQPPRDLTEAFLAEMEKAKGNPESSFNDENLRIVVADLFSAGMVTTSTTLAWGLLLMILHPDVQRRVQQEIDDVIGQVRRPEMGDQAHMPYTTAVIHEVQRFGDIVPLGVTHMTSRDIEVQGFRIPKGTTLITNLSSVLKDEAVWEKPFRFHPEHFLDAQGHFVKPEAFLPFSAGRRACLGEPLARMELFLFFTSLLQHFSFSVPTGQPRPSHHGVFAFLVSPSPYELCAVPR

For the molecule `[2H]C([2H])([2H])c1ccnc2c1NC(=O)c1cccnc1N2C1CC1`, the “fold change (FC)” value in the data set with Hepatocyte [1] was 1.05; in the data set with Hepatocyte [2] it was -1.52; with Hepatocyte [3] it was -2.05; in the data set on Hepatocyte [4], -2.67; in the data set on Hepatocyte [5], -1.28; in the data set on Hepatocyte [6], 2.5. Further, the “fold change (FC)” value with Hepatocyte [9] is given as 2.07; in the data set with Hepatocyte [10], 1.3; in the data set on Hepatocyte [11] it was 1.59; with Hepatocyte [13], -1.67; with Hepatocyte [15] it was 8.32; in the data set with Hepatocyte [16], -1.97. Moreover, the “fold change (FC)” value in the data set with Hepatocyte [18] is reported as 1.85; in the data set on Hepatocyte [19], -5.67; in the data set on Hepatocyte [20], 1.56; with Hepatocyte [21], -1.87. Besides, the Drug metabolism result on Cytochrome P450 2D6 is “Metabolite_Detected”; on Cytochrome P450 3A5, “Metabolite_Notdetected”; in data set [7], “Metabolite_Detected”; on Cytochrome P450 3A4 [8], “Metabolite_Detected”; in data set [12], “Metabolite_Detected”; in the data set on Cytochrome P450 it was “Metabolite_Detected”. The Drug metabolism result in [14] is recorded as “Metabolite_Notdetected”; at Cytochrome P450 3A4 [17], “Metabolite_Detected”.
